From PubChem
CHO parental Ca: ATP-evoked calcium signal inhibitors, parental CHO, primary screen, counter-screen for OX1R antagonist project, cell-based, fluorescence, Fluo-8 calcium dye; parental CHO-K1, ATP-induced calcium, Fluo-8 fluorescence; inhibition, % at 5.6 µM; hit rate 0.63% among 330,000;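 active means inhibition above that plate's mean sample inhibition plus 3 SD, cut at about 26% in these data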
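Measured by: calcium-sensitive Fluo-8 fluorescence / Test system: CHO parental line / Controls: ATP-challenged DMSO wells low, unchallenged DMSO wells high / Measure: % inhibition / Compound: single nominal dose of 5.6 µM per compound / Replicates: single well per compound, no replicates / Reagent: ATP as calcium-mobilizing challenge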
TAAR1 ag: human TAAR1 agonists, primary screen, Fluo-8 calcium fluorescence, CHO RD-HGA16 cells; activation, % at 3 µM; hit rate 0.99% among 360,000; vehicle wells 0%, saturating PEA agonist 100%;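 active means activation above the mean activation of all test compounds in the run plus 3 SD, cut at about 38% in these data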
Target sequence (Q96RJ0 whole entry, looked up): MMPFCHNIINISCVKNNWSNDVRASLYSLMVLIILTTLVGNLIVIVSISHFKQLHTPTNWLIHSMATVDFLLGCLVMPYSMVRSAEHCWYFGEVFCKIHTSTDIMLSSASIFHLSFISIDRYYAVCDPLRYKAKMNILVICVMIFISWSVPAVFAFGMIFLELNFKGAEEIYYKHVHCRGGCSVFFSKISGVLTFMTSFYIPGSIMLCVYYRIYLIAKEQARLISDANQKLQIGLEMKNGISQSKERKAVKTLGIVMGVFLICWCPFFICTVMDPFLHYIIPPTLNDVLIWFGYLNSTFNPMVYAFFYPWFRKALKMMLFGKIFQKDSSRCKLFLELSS
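Test system: RD-HGA16 (CHO) cells co-expressing Gα16 and hTAAR1 | Doses: Single dose, 3 µM | Schedule: 17-24 h seeding, 75 min 37 °C dye, 30 min RT | Evaluation: % activation from peak over basal fluorescence ratio, DMSO-to-PEA scaled | Technique: Kinetic Fluo-8 calcium fluorescence | Benchmarks: Low control DMSO, high control PEA (EC100)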
OX1R antag-1: OX1R (HCRTR1) antagonists, primary screen, fluorescence, CHO/OX1R cells, Fluo-8 calcium, orexin A; Orexin/Hypocretin receptor type 1 (Homo sapiens), O43613; Fluo-8 calcium fluorescence; inhibition, % at 5 µM; hit rate 0.43% among 330,000; AID 434989, 2010;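 active means inhibition above its plate's threshold, mean inhibition of all tested compounds on the plate plus 3 SD, cut at about 37% in these data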
TAAR1 antag: human TAAR1 antagonists, primary screen, Fluo-8 calcium fluorescence, CHO RD-HGA16 cells; Trace amine-associated receptor 1 (Homo sapiens), Q96RJ0; antagonist; inhibition, % at 3 µM; hit rate 1.5% among 360,000;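 active means inhibition above a per-plate cutoff, the mean inhibition of test compounds on that plate plus 3 SD, cut at about 49% in these data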
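System: CHO RD-HGA16 cells bearing hTAAR1. Reagent: EC80 β-phenethylamine stimulus. Schedule: seeding 17-24 h prior, 75-min 37 °C, 30-min RT dye loading. Signal: Fluo-8 intracellular calcium dye fluorescence, real-time kinetic reads. Read-out: % inhibition from peak post-agonist over basal fluorescence ratio. Benchmarks: vehicle wells and EC80 agonist wells. Replicates: n of 1.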
GPR7 antag: GPR7 receptor antagonists, primary screen, cell-based, fluorescence, single concentration | Neuropeptides B/W receptor type 1 (Homo sapiens), P48145 | GPR7-expressing cells, fluorescence antagonist assay | inhibition, % at 4.4 µM | hit rate 1.1% among 290,000 | AID 1861, 2009; in the data active means inhibition above about 16%, passing the limit was not always enough;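 further: cells stimulated with the agonist NPW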
Target sequence (P48145 whole entry, looked up): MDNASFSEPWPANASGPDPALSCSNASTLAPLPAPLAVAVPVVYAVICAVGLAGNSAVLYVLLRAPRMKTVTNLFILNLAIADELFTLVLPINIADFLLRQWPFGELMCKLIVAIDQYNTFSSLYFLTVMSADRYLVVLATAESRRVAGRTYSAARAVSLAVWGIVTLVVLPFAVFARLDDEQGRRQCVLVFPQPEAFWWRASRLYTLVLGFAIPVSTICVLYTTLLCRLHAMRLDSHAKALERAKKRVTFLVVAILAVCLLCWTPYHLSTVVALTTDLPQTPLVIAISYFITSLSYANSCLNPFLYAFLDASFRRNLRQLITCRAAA
OX1R antag-2: antagonists of human orexin 1 receptor (OX1R); Orexin/Hypocretin receptor type 1 (Homo sapiens), O43613; hit rate 1.8% among 330,000; OX1R-expressing cells, FRET antagonist read-out; AID 485270, 2010; inhibition, % at 6.6 µM; in the data active means inhibition mostly above about 38%, no sharp cut-off; inactive means mostly below about 40%
A number is an active result; - = inactive; . = no result given. Hits are enriched below; roughly 4.5% of the tested compounds scored in any of these assays.

SMILES	CHO parental Ca	TAAR1 ag	OX1R antag-1	TAAR1 antag	GPR7 antag	OX1R antag-2
Cc1ccc(C(=O)N2CCN(c3ccc(NC(=O)COc4ccccc4C)cc3)CC2)cc1	-	-	-	54.9	-	-
O=C(O)c1cc([N+](=O)[O-])c(NCc2cccnc2)c([N+](=O)[O-])c1	-	-	-	-	-	76.4
COc1cc(CN2CCC(C(=O)NC(c3ccccc3)c3ccsc3)CC2)cc(OC)c1 (stereo unspecified)	.	44.0	.	-	.	.
COc1ccc(N(CCC(=O)O)S(=O)(=O)c2ccc(C)cc2C)cc1	-	-	-	-	-	-
CSc1nnc(-c2cc(Br)ccc2N=Cc2c(C)[nH]n(-c3ccccc3)c2=O)c(=O)[nH]1	-	-	-	-	-	48
Cc1cccc(C)c1NC(=O)CNC(=O)CNC(=O)c1ccc2c(c1)OCO2	-	-	-	-	.	-
CN(Cc1ccccc1)C(=O)c1ccc([N+](=O)[O-])o1	-	-	-	-	-	54
CCOC(=O)c1cnc(-n2nc(C)cc2C)nc1NC1CCCC1	43	-	59	-	-	-
COC(=O)c1ccc2nc(-c3cccc(Cl)c3)c(Cc3cccc(F)c3)n2c1	.	-	.	-	.	.
CCCCNC(=O)C1CCCN1S(=O)(=O)c1cccc2nsnc12 (stereo unspecified)	-	-	-	-	-	-
COc1ccccc1C(CNc1ncccc1[N+](=O)[O-])N(C)C (stereo unspecified)	-	-	-	-	-	67
O=C(O)CCCN1C(=O)c2ccc(Oc3cccc([N+](=O)[O-])c3)cc2C1=O	-	-	-	-	-	-
COC(=O)C1=C(C)N(CCc2ccc(OC)cc2)C(=O)C1	-	-	-	51.8	-	-
CC1(C)N([O-])C(c2ccccc2)=C[N+](=O)C1(C)C	-	-	-	-	-	-
COCCNC(=O)c1ccc2c(c1)S(=O)(=O)c1cc(Cl)ccc1C2=O	-	-	-	-	.	42
Cc1cccc(NC(=O)c2ccc([N+](=O)[O-])o2)c1C	-	-	-	-	-	76.1
CCCCC(=O)Nc1ccc2c3c(cccc13)C(=O)N2CC	-	-	-	-	-	45
CCCC1(CCC)NC(=O)N(CC(=O)Nc2cccc(OC)c2)C1=O	-	-	-	-	-	-
CCOc1ccc(S(=O)(=O)N2CCC(C(=O)NCc3ccncc3)CC2)cc1Cl	-	-	-	-	-	-
O=[N+]([O-])c1ccc(Cl)c(S(=O)(=O)/N=C(/c2ccccc2)N2CCOCC2)c1	-	-	-	-	-	51
CCOc1ccc(OCCSc2nnnn2-c2ccccc2)cc1	-	-	-	-	-	-
CCCNC(=O)COC(=O)c1c2c(nc3ccccc13)CCC2	-	-	-	-	-	-
COc1ccc(NC(=O)c2ccc(Cl)c(S(=O)(=O)N3CCc4ccccc4C3)c2)cn1	-	-	-	65.6	-	-
COC(=O)C[C@H]1C=C[C@@H](NC(=O)C2CC2)[C@@H](CO)O1	.	-	.	-	.	.
Cc1nnc2c(SC(C)C)nc3ccccc3n12	-	-	-	-	-	-
SMILES	CHO parental Ca	TAAR1 ag	OX1R antag-1	TAAR1 antag	GPR7 antag	OX1R antag-2
Cn1c2nc(=O)[nH]c(=O)c-2cc2ccccc21	.	-	.	-	.	.
COc1ccccc1OCC(=O)Nc1oc(-c2ccccc2)c(-c2ccccc2)c1C#N	-	-	-	-	-	49.6
CN(C)CCNc1ccc(-c2nn(C)c(=O)c3ccccc23)cc1[N+](=O)[O-]	-	-	-	-	-	42
Nc1nonc1-n1nnc(C(=O)N/N=C/c2cc(Br)cs2)c1-c1ccccc1	-	40.7	-	-	-	50.9
CCOc1ccccc1NC(=O)CCNS(=O)(=O)c1cccc2nsnc12	-	-	-	-	-	67.4
O=C(C1CCN(S(=O)(=O)c2cccc3nsnc23)CC1)N1CCCCC1	-	-	-	-	-	44
CC(C)NC(=O)C1(C)Cc2c(-c3ccc(N(C)C)cc3)ccnc2O1 (stereo unspecified)	.	-	.	-	.	.
Cn1cc(CC(=O)N2CCN(c3ccc(Cl)cc3)CC2)c2ccccc21	-	-	-	-	-	-
CCc1ccc(OCCSc2nc3ccccc3n2CCC(=O)O)cc1	-	-	-	-	-	-
CC1=C(Nc2ccc(C(=O)O)cc2)C(=O)c2ccccc2C1=O	-	-	-	-	-	44.1
COc1ccc(S(=O)(=O)N2CCC3(CC2)CC(=O)c2ccccc2O3)cc1OC	-	-	-	-	.	-
O=c1ccc2cccc([N+](=O)[O-])c2[nH]1	.	-	.	-	.	.
Cc1ccccc1C(=O)Nc1ccc(N2CCCC2)cc1	-	-	-	54.0	-	-
Cc1cc2c(NCc3ccccc3)ncnc2s1	32.5	-	-	-	-	-
CCN=C1S/C(=C/c2ccc(-c3ccc(F)cc3)o2)C(=O)N1CC	-	-	-	-	-	-
Cc1ccc(CN2CCN(C(=O)C3CCCO3)CC2)cc1 (stereo unspecified)	-	-	-	-	-	-
COc1cc(C2CC(=O)c3cnc(NC(=O)c4ccco4)nc3C2)cc(OC)c1OC (stereo unspecified)	-	-	-	-	-	-
COc1ccc(-c2cc(C(=O)NNC(=S)NC(=O)c3c(-c4ccccc4)noc3C)[nH]n2)cc1	-	-	-	-	-	-
CCCc1nc2ccc(C)cn2c1Cc1ccc(C)cc1	.	-	.	-	.	.
O=c1[nH]c2ccccc2nc1-c1c[nH]c2ccccc12	-	-	-	-	-	62
O=C1Nc2ccccc2OCc2c1cccc2[N+](=O)[O-]	-	-	-	-	-	40
COc1ccc(OCCCC(=O)OC(C)C(=O)Nc2cccc(C(C)=O)c2)cc1 (stereo unspecified)	-	-	-	-	-	64
Cc1ccc2cc(C#N)c(N3CCN(C)CC3)nc2c1	-	-	-	-	-	-
